Compound activity from PubChem BioAssay.
SENP1 FRET inh – inhibitors of human SENP1 SUMO protease catalytic domain; Q9P0U3; recombinant SENP1 catalytic domain, CyPet-SUMO1-YPet FRET cleavage; inhibition, % at 10 µM; hit rate 0.21% among 360,000; AID 624204;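 active means inhibition at least 30% at 10 µM, raw YFP signal under a set limit, fluorescence ratio 0.5 to 1.5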;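 further: 0% = enzyme with DMSO and 100% = no enzyme wells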
Target sequence (Q9P0U3 419-644 limits assumed): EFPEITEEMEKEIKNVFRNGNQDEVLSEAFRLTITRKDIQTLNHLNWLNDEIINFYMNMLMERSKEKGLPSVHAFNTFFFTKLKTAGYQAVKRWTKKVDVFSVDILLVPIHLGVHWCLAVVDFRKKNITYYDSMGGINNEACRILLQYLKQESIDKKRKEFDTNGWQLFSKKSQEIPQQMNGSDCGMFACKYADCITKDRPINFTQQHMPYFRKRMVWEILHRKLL
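Compound: 10 µM single point, 0.5% DMSO; Test system: hSENP1 catalytic domain, recombinant; Timing: 50 min reaction at room temperature; Technique: FRET, CFP and YFP emission; Control set: no-enzyme wells low, DMSO-plus-enzyme wells high control.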
SENP7 inh – blocks the human protease SENP7; Q9BQF6; recombinant SENP7, Z-RLRGG-aminoluciferin luminescence, 40 min; inhibition, % at 5 µM; hit rate 1.5% among 330,000; AID 434973;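 active means inhibition above about 50% at the single test dose, limit read from the data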;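 further: plate controls were DMSO with enzyme for no effect and no enzyme buffer wells for full effect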
Target sequence (Q9BQF6 706-1050 limits assumed): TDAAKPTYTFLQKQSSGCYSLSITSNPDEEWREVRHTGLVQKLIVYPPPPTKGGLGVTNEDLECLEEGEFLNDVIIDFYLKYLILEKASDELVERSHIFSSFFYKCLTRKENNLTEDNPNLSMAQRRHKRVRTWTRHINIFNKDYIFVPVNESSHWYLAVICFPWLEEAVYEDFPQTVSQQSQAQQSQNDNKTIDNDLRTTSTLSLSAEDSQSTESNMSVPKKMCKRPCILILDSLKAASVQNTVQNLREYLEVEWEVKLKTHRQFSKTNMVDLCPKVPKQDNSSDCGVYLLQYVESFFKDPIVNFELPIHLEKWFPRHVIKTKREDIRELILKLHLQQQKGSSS
HSP90 inh – HSP90 refolding inhibition in rabbit reticulocyte lysate | luciferase refolding luminescence, 3 h | inhibition, % at 5.6 µM | hit rate 0.91% among 290,000;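 active means inhibition above the screen-wide mean plus 3 SD, computed separately per campaign, cut at about 16% in these data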;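 further: 0% = DMSO wells and 100% = 60 µM geldanamycin wells; inhibitors lower the luminescence because luciferase stays unfolded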
SENP8 block-1 – blocks human SENP8 cleavage of Nedd8 substrate. Q96LD8. recombinant SENP8, Nedd8 substrate fluorescence. inhibition, % at 20 µM. hit rate 0.64% among 360,000. AID 602440; in the data active means inhibition mostly above about 40%, no sharp cut-off; inactive means mostly below about 27%
Target sequence (Q96LD8 whole entry, looked up): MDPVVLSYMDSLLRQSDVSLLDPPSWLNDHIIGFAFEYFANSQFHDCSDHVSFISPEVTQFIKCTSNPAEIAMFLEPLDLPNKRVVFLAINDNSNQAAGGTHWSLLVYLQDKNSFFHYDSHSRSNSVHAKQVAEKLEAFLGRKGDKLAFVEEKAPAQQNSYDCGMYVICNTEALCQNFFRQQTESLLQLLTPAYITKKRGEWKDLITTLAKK
SENP6 block – blocks the human protease SENP6; hit rate 1.8% among 330,000; Q9GZR1; inhibition, % at 10 µM; Recombinant SENP6 catalytic domain, aminoluciferin luminescence;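 active means inhibition above about 50% at the single tested dose, limit read from the data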;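 further: plate controls were DMSO wells with enzyme for no effect and DMSO wells lacking enzyme for full effect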
SENP8 block-2 – SENP8 protease inhibition | purified SENP8, Z-RLRGG-aminoluciferin cleavage, luminescence | inhibition, % at 10 µM | hit rate 1.2% among 330,000; in the data active means inhibition above about 50%
SENP1 inh conf – confirmation of human SENP1 SUMO protease inhibitors; shares compounds with SENP1 FRET inh; recombinant SENP1, CyPet-SUMO1-YPet FRET cleavage; inhibition, % at 10 µM; hit rate 34% among 520; in the data active means inhibition mostly above about 35%, no sharp cut-off; inactive means mostly below about 32%;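 further: 0% = enzyme with DMSO and 100% = no enzyme control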
SENP1 kin conf – SENP1 (human) inhibition, kinetic confirmation | hit rate 26% among 520 | recombinant SENP1, CyPet-SUMO1-YPet FRET kinetic cleavage | shares compounds with SENP1 FRET inh | AID 651690 | inhibition, % at 10 µM; in the data active means inhibition mostly above about 32%, no sharp cut-off; inactive means mostly below about 29%;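 further: 0% = DMSO with enzyme and 100% = no enzyme substrate only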
The depositor's hits bear a star; · = no result shown; ! = a repeat was not active. Hits are enriched below; roughly 2.9% of the tested compounds scored in any of these assays.

SMILES | SENP1 FRET inh | SENP7 inh | HSP90 inh | SENP8 block-1 | SENP6 block | SENP8 block-2 | SENP1 inh conf | SENP1 kin conf
COc1ccc(C(=O)Nc2ccc3c(c2)OCCO3)cc1[N+](=O)[O-] | -0.1 | 8.3 | 2.1 | 19.2 | 13.6 | -2.2 | · | ·
CC1=NN(c2ccccc2)C(=O)/C1=C\c1ccc(Br)s1 | 1.4 | 43.6 | 2.2 | 17.4 | 20.0 | 2.0 | · | ·
CC(C)Oc1ccc(CC(=O)NNC(=S)Nc2ccccc2)cc1 | 0.5 | 8.3 | -2.9 | 12.8 | -3.5 | -2.8 | · | ·
O=C(NC(=S)Nc1ccccc1O)c1cncc(Br)c1 | 29.6* | 3.7 | · | 8.2 | -6.2 | -4.3 | 6.3 | 4.0
O=C(C[n+]1cccc2ccccc21)c1ccc(Br)cc1 | 57.2* | 3.0 | 1.2 | -43.7 | -3.7 | -4.0 | 4.9 | 10.6
O=C1CNC(=S)N1C(CO)c1ccccc1 (stereo not given) | 1.6 | 7.0 | 1.2 | 5.3 | 3.2 | -2.1 | · | ·
CC1CCc2c(sc3ncnc(SCC(=O)N(C)C4CCS(=O)(=O)C4)c23)C1 (stereo not given) | 31.9* | -3.4 | · | 0.0 | 15.6 | 5.7 | 0.8 | 19.4
CCN(CC(=O)Nc1ccc(NC(C)=O)cc1)C(=O)CSc1ncnc2sc(C)c(C)c12 | 41.2* | 4.2 | · | 12.6 | 4.2 | 3.0 | 89.0* | 68.3*
CCOCCCN(C(=O)c1snc(C(N)=O)c1N)C(C(=O)NC1CCCC1)c1ccc(O)cc1 (stereo not given) | -14.7 | 2.9 | -0.7 | -252.0 | -13.1 | 10.4 | · | ·
Cc1cc(C)n2c(NC3CCCC3)c(-c3cccnc3)nc2n1 | 32.4* | · | · | -27.9 | · | · | 20.3 | 9.5
O=C(Nc1cccc(C(F)(F)F)c1)c1csc([C@@H]2O[C@H](CO)[C@H](O)[C@H](O)[C@H]2O)n1 | 1.0 | · | · | 20.5 | · | · | · | ·
CC(C)C(=O)Nc1nnc(COc2ccc(Cl)cc2)s1 | 45.7* | -6.2 | 3.1 | 4.3 | -9.0 | -2.4 | -6.8 | -7.2
Cc1ccc(-c2nc3ncccn3c2Nc2ccc3c(c2)OCO3)o1 | 42.5* | 14.6 | -0.2 | -12.4 | -4.3 | -1.0 | 19.1 | 12.9
CCOc1cc(N2CCOCC2)c(OCC)cc1NC(=O)CCS(=O)(=O)c1ccc(Cl)cc1 | 37.0* | -7.1 | -0.2 | 27.0 | -5.8 | -8.2 | 14.0 | 14.2
COc1ccc(NC(=O)CCNS(=O)(=O)c2cccc3nsnc23)c(OC)c1 | 1.1 | 1.2 | 2.3 | 6.0 | -14.0 | 2.4 | · | ·
Cc1nc2cc(NCc3ccc(Cl)cc3)ccc2n1C | 31.2* | -8.8 | 3.7 | -61.7 | 29.4 | 16.1 | 17.5 | 13.6
O=C(Nc1ccccc1NC(=O)c1csnn1)c1csnn1 | 0.0 | -5.7 | -1.5 | 5.9 | -13.2 | -4.7 | · | ·
Cc1cnc(C(=O)Nc2ccccc2-c2ccc(C)o2)cn1 | 39.6* | -0.6 | 0.2 | 9.7 | 5.2 | 6.5 | -11.6 | -2.1
O=C(O)c1ccc(-c2ccccn2)s1 | 0.5 | 8.1 | 7.2 | -4.0 | 4.9 | -2.1 | · | ·
O=c1[nH]c2cc3ccccc3cc2nc1-c1nnnn1C1CCCC1 | 69.9* | · | · | 24.3 | · | · | 125.1* | 77.9*
Cc1cc(=O)c(C(=O)c2ccccc2)c(C)o1 | 0.3 | 9.3 | · | 12.6 | -11.7 | -2.7 | · | ·
COc1ccc(C2C(C(C)=O)=C(C)N=c3s/c(=C\c4ccco4)c(=O)n32)c(OC)c1 (stereo not given) | 36.6* | -7.0 | 2.0 | 16.1 | -1.1 | -7.1 | 40.8* | 32.3*
COc1ccccc1/C=C/C(=O)OCC(=O)Nc1ccc2c(c1)OCCO2 | 1.4 | 2.2 | · | -118.0 | -18.7 | -24.3 | · | ·
COc1ccc(NC(=O)/C(=C/c2ccc3c(c2)OCO3)NC(C)=O)cc1 | 1.1 | 9.3 | 0.3 | 5.3 | 1.3 | 0.8 | · | ·
Cc1ccc(C(=O)C[n+]2cccc3ccccc32)cc1 | 30.2* | -1.1 | -0.4 | -70.9 | -9.8 | -3.9 | 14.4 | 15.8
SMILES | SENP1 FRET inh | SENP7 inh | HSP90 inh | SENP8 block-1 | SENP6 block | SENP8 block-2 | SENP1 inh conf | SENP1 kin conf
Cc1c(-n2cc(C(=O)c3cc(Cl)ccc3O)cc(C#N)c2=O)c(=O)n(-c2ccccc2)n1C | 61.0* | 3.6 | 2.7 | 8.0 | -4.0 | -2.7 | 53.2* | 40.5*
COC(=O)c1ccc(-c2nc(O)c(C)s2)cc1 | 41.0* | -6.9 | 1.4 | -221.9 | 1.3 | -3.7 | 86.7* | 56.2*
O=C(NC(=S)Nc1ccccc1C(=O)O)c1cncc(Br)c1 | -3.1 | -1.2 | 3.4 | -71.6 | 3.4 | 10.9 | · | ·
CN1Cc2c(N)cccc2C(c2ccccc2)C1 (stereo not given) | 74.1*! | 6.7 | -1.0 | 29.7 | 5.5 | 0.7 | 67.0* | 44.8*
CCCCNc1c(-c2cccnc2)nc2nc(C)cc(C)n12 | 35.8* | · | · | -25.6 | · | · | 19.4 | 14.8
Cc1c(/C=N/NC(=O)CNc2ccccc2)c2ccccn2c1C(=O)c1ccc(Cl)cc1 | 30.6* | -8.9 | 1.8 | 19.3 | -8.6 | -12.9 | 30.7 | 20.1
CCCCCCC(=O)Nc1ccc(S(=O)(=O)Nc2onc(C)c2C)cc1 | -0.3 | -14.7 | · | 4.8 | -17.1 | -11.5 | · | ·
O=Cc1cn(-c2ccccc2)nc1-c1cccc([N+](=O)[O-])c1 | 1.0 | · | · | 19.9 | · | · | · | ·
CCCCNc1c(-c2cccc(SC3CCCCC3)c2)nc2ccc(Cl)cn12 | -60.1 | -4.8 | · | -483.5 | -10.8 | -3.1 | · | ·
O=C(Nc1ccc(C(=O)N2CCCC2)cc1)c1cc(F)c(F)cc1Cl | 2.8 | · | · | 15.8 | · | · | · | ·
Cn1c(/C(C#N)=C(\O)c2ccc([N+](=O)[O-])s2)nc2ccccc21 | 46.5* | 4.5 | 1.5 | 15.7 | -14.2 | 5.8 | 10.7 | 12.5
CC(C)=CCC(C)(C)C1OCCN1C(=O)Nc1ccccc1 (stereo not given) | 2.8 | -8.2 | 1.4 | 29.4 | -11.3 | -14.7 | · | ·
CC(C)Cc1nnc(NC(=O)c2ccc(N3CCCC3=O)cc2)s1 | 0.5 | 2.0 | · | -85.0 | -5.6 | -2.4 | · | ·
N#Cc1c(C(F)(F)F)cc(-c2ccc(Cl)c(Cl)c2)nc1SCCN1CCOCC1 | 37.7* | 8.5 | 0.2 | -71.5 | -1.6 | 2.6 | 26.5 | 23.1
CCn1cc(C(=O)NCc2ccc(C)o2)c2cc(OC)c(OC)cc2c1=O | -2.6 | 5.6 | 4.0 | 9.9 | -11.8 | 3.8 | · | ·
NC(=O)C[n+]1cccc2ccccc21 | 39.4* | 17.4 | -2.2 | -60.6 | -21.6 | -5.7 | 8.8 | 8.8
Cc1ccccc1S(=O)(=O)Oc1cccc2c(O)cccc12 | -7.5 | 11.8 | 0.8 | 1.3 | 5.8 | -9.2 | · | ·
Cc1[nH]n(-c2ccccc2)c(=O)c1C(c1ccccc1C(=O)O)c1c(C)[nH]n(-c2ccccc2)c1=O | 1.1 | 4.2 | 3.4 | 17.9 | 16.9 | 5.8 | · | ·
O=c1[nH]c2cc3ccccc3cc2nc1-c1nnnn1Cc1ccccc1 | 41.0* | · | · | 0.8 | · | · | 80.3* | 50.0*
COc1ccc(NC(=O)CCC(=O)c2ccc(-c3ccccc3)cc2)cc1 | 40.5* | -2.6 | 2.2 | -2.1 | -6.9 | -10.4 | -1.4 | -5.9
